# Bioassay records from PubChem BioAssay.
# Only some compounds are listed: those with a hit (about 4% of all), similar ones and a draw of the others.
# OX1R antag-1: blocks the human orexin 1 receptor; O43613; CHO/OX1R cells, Fluo-8 calcium fluorescence, orexin A; inhibition, % at 5 µM; 330,000 compounds, 0.43% hits; AID 434989;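 active = inhibition above its plate's threshold, mean inhibition of all tested compounds on the plate plus 3 SD, cut at about 37% in these data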;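 also: 0% = orexin A challenge wells and 100% = SB-334867-A antagonist wells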
# CHO parental Ca: counter-screen for OX1R antagonists: effect in parental CHO cells; parental CHO-K1, ATP-induced calcium, Fluo-8 fluorescence; inhibition, % at 5.6 µM; 330,000 compounds, 0.63% hits; AID 463079;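 active = inhibition above that plate's mean sample inhibition plus 3 SD, cut at about 26% in these data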;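 also: 0% = ATP-challenged DMSO wells and 100% = DMSO wells without ATP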
#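 Test system: parental CHO cells; detection: calcium-sensitive Fluo-8 fluorescence; evaluation: percent inhibition of calcium signal; also added: ATP as calcium-mobilizing challenge; repeats: one well per compound; control set: ATP-challenged DMSO wells low, unchallenged DMSO wells high; compound: single nominal dose of 5.6 µM per compound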
# NTR1 agonist: agonists of human neurotensin receptor NTR1; P30989; NTR1-U2OS beta-arrestin-GFP spot imaging, agonist mode; activation, % at 20 µM; 330,000 compounds, 0.17% hits;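 active = activation at or above 40% of the spot to cytoplasm intensity ratio, with at least 20 cells analyzed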;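 also: 0% = DMSO without peptide and 100% = 100 nM NTR1 peptide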
# Target sequence (P30989 whole entry, looked up): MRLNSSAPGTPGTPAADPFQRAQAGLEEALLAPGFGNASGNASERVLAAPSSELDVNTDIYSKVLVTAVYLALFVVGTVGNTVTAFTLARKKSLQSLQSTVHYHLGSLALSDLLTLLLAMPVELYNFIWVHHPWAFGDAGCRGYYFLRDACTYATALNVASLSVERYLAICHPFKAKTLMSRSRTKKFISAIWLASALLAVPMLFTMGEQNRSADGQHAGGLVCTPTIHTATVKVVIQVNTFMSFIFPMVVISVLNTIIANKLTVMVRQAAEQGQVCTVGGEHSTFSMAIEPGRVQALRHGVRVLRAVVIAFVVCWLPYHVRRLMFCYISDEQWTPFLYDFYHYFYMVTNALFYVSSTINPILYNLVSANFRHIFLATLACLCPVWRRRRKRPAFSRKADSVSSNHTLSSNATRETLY
# TAAR1 ag: human TAAR1 agonism. CHO RD-HGA16 TAAR1, Fluo-8 calcium fluorescence; vehicle wells 0%, saturating PEA agonist 100%. Q96RJ0. activation, % at 3 µM. 360,000 compounds, 0.99% hits;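 active = activation above the mean activation of all test compounds in the run plus 3 SD, cut at about 38% in these data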
#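 Test system: RD-HGA16 (CHO) cells co-expressing Gα16 and hTAAR1; dosing: one-point dosing at 3 µM (nominal); timing: 17-24 h seeding, 75 min 37 °C dye, 30 min RT; signal: kinetic Fluo-8 calcium fluorescence; read-out basis: % activation relative to PEA EC100 response; controls: DMSO and PEA EC100; replicates: n 1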
# OX1R antag-2: OX1R (human) antagonism; OX1R-expressing cells, FRET antagonist read-out; O43613; AID 485270; inhibition, % at 6.6 µM; 330,000 compounds, 1.8% hits; in the data active = inhibition mostly above about 38%, no sharp cut-off; inactive = mostly below about 40%;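 also: 0% = agonist challenge alone and 100% = reference antagonist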
# TAAR1 antag: antagonists of human TAAR1 | 360,000 compounds, 1.5% hits | inhibition, % at 3 µM | CHO RD-HGA16 TAAR1, Fluo-8 calcium fluorescence, antagonist;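 active = inhibition above a per-plate cutoff, the mean inhibition of test compounds on that plate plus 3 SD, cut at about 49% in these data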;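 also: 0% = DMSO plus EC80 beta-PEA response and 100% = DMSO alone without agonist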
#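 Test system: CHO RD-HGA16 cells bearing hTAAR1 | Reagent: β-PEA, EC80 | Compound dosing: 3 µM, single point | Schedule: Dye loading 75 min at 37 °C, then 30 min room temperature | Signal: Calcium fluorescence with Fluo-8 | Evaluation: Percent inhibition of PEA-evoked calcium signal, max/basal emission ratio | Control set: DMSO-only wells and EC80 β-PEA-stimulated wells | Repeats: Singlicate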
# * hit, by the source's call; · = not tested or not shown.
SMILES,OX1R antag-1,CHO parental Ca,NTR1 agonist,TAAR1 ag,OX1R antag-2,TAAR1 antag
O=C(N/N=C/c1ccc(F)cc1)c1ccc(OCc2ccccc2)cc1,-3.5,-6.6,1.2,0.5,2.3,-2.3
O=C(COc1ccccc1Cl)NCCNC(=O)c1ccco1,2.6,-0.3,-1.8,-1.9,10.2,2.2
COc1cc(C(=O)OCC(=O)N2CC(C)OC(C)C2)cc(OC)c1OC (stereo not given),-27.6,-11.0,1.6,1.6,11.5,-6.8
Cc1cc(/C=C(/C#N)c2nc3ccccc3[nH]2)c(C)n1-c1cc(C(=O)O)cc(C(=O)O)c1,·,·,0.1,0.9,·,-1.8
O=C(CNC(=O)c1ccc([N+](=O)[O-])cc1)c1ccccc1,6.2,1.5,0.0,·,46.9*,·
COc1ccc(S(=O)(=O)N2CCCC2)cc1C(=O)O,-3.8,7.9,-2.1,3.1,9.8,-7.8
Cc1ccc(SCC(=O)OCC(=O)NCCc2ccc(S(N)(=O)=O)cc2)c(C)c1,-4.6,-7.2,-1.2,-0.8,7.3,22.1
C=CCN=C1NC(c2cccc(Cl)c2)C(C(=O)OC)=C(C)N1Cc1ccc(C(F)(F)F)cc1 (stereo not given),·,·,·,27.9,·,45.0
COc1ccc(-c2noc(CSc3nnc(Cc4ccccc4)n3-c3cccc(C)c3)n2)cc1OC,2.7,-11.6,4.7,4.7,39.1*,10.9
C#CCSc1nnc(-c2ccc([N+](=O)[O-])cc2)o1,-3.3,-2.9,-2.0,2.4,51.5*,13.1
Nc1nc(CSC(=S)N2CCOCC2)nc(Nc2ccccc2)n1,17.1,-12.6,0.1,-0.1,69.2*,-0.8
Nc1scc2c(C(=O)N/N=C/c3ccc(Cl)cc3)nn(-c3ccccc3)c(=O)c12,-1.4,-1.9,0.9,3.2,46.7*,24.4
COc1cccc(-c2cc(C(F)(F)F)n3ncc(C(=O)O)c3n2)c1,-24.4,-5.3,0.0,2.6,51.0*,-6.4
CC(C)CNC(=O)CCCc1c[nH]c2ccccc12,-21.8,-11.8,-0.8,3.4,27.1,6.5
Cc1ccc(OCC(=O)N2CCc3ccccc3C2)c(C)c1,-9.1,-12.1,1.0,42.0*,5.1,3.2
O=C(NNc1c(Cl)cc(Cl)cc1Cl)c1cccc([N+](=O)[O-])c1,8.5,48.4*,3.7,0.3,34.2,1.3
Cc1cc(NCCCn2ccnc2)n2nc(C)c(-c3ccccc3)c2n1,-3.4,-13.2,0.5,7.7,4.1,-19.2
Cc1cccc(NC(=O)CNC(=O)[C@H](CCc2ccccc2)NC(=O)[C@H]2O[C@@H](n3cnc4c(N)ncnc43)[C@H](O)[C@@H]2O)c1C,·,·,·,6.0,·,-26.9
CC(C)Cn1c(N)c(C(=O)COC(=O)c2c(F)cccc2F)c(=O)n(C)c1=O,6.3,3.0,1.6,39.0*,19.9,13.4
O=C(O)C1=CC2C=C(Cl)C=CC2OC1=O (stereo not given),·,·,·,1.3,·,-12.7
Cc1ccc(S(=O)(=O)N(C)c2ccc(OC(=O)CN3C(=O)NC4(CCCC4)C3=O)cc2)cc1,-24.4,-4.8,0.9,6.2,17.8,12.1
CC(=O)N(C)c1ccc(NC(=O)Nc2ccc(Cl)cc2)cc1,26.9,13.9,-0.9,44.4*,18.6,102.3*
COc1ccc(NC(=O)CSc2nncn2C)c([N+](=O)[O-])c1,2.9,-8.6,-0.1,1.8,38.4*,-3.3
COc1ccc(Nc2sc(C(=O)Nc3cccc(Cl)c3)c(N)c2C(=O)Nc2ccccc2OC)cc1,50.7*,47.5*,·,·,-0.1,·
CCOC(=O)c1sc(NC(=O)Nc2cccc(Cl)c2)cc1C,36.4,33.9*,33.9,7.2,47.0*,48.1
SMILES,OX1R antag-1,CHO parental Ca,NTR1 agonist,TAAR1 ag,OX1R antag-2,TAAR1 antag
C[n+]1cc(C(=O)N2CCCCC2)ccc1/C=C/c1c[nH]c2ccccc12,-0.2,5.2,-1.7,25.3,69.3*,1.5
COC(=O)c1ccc(NC(=O)CSc2ccccc2)cc1,54.2*,53.7*,1.2,1.9,9.4,-14.2
COc1ccc(NC(=O)CS(=O)(=O)Cc2ccccc2)c([N+](=O)[O-])c1,-27.0,-18.2,0.5,0.1,50.5*,-3.6
CN(CCO)c1cc(Sc2nc3ccccc3s2)c2nonc2c1[N+](=O)[O-],69.8*,87.6*,-2.6,17.9,66.8*,38.8
Cc1ccc(Nc2c(-c3ccccn3)nc3ccc(C)cn23)cc1,-25.8,36.4*,9.6,2.5,27.2,3.5
O=C(NCCc1cccs1)C12CN(Cc3ccccc3)CC1C(c1cccc([N+](=O)[O-])c1)=NO2 (stereo not given),-9.7,-5.6,3.6,40.1*,12.6,0.2
COCc1cc(N2CCN(C(=O)OC(C)(C)C)C[C@H]2C)ccc1N1CCS(=O)(=O)CC1,·,·,·,2.3,·,8.8
O=C(CCNS(=O)(=O)c1cccc(C(F)(F)F)c1)NCc1ccco1,8.0,-1.0,1.6,-4.0,-2.4,5.1
O=C(c1cnn2c(C(F)(F)F)cc(-c3ccco3)nc12)N1CCCCCC1,-15.5,-15.3,4.0,3.0,25.2,-7.8
Oc1ccc(CNCC2COc3ccccc3O2)cc1 (stereo not given),-14.3,-6.9,0.7,37.7*,19.4,-1.4
COCCn1c2nc(=O)n(-c3ccccc3)c(=O)c-2nc2ccccc21,·,·,·,58.9*,·,19.7
O=C(Nc1ccc(Cl)c(Cl)c1)Nc1ccon1,11.4,13.0,6.5,23.1,-1.2,14.1
O=C(Cc1ccccc1)Nc1nccs1,1.1,-3.0,0.5,3.7,26.2,-1.3
COc1ccc(OC)c(-c2csc(NC(=O)CSCc3c(C)noc3C)n2)c1,-12.1,-23.1,3.4,4.1,24.7,35.3
C[C@@H]1CCCCO[C@@H](CN(C)CC2CCCCC2)[C@@H](C)CN([C@H](C)CO)C(=O)c2cc(NC(=O)Nc3ccc4c(c3)OCO4)ccc2O1,·,·,·,-1.0,·,-2.4
CSc1cccc(NS(=O)(=O)c2ccc3c(c2)CCN3C(C)=O)c1,47.2,64.5*,3.2,11.7,22.3,30.3
O=C(NNc1ccc([N+](=O)[O-])cn1)Nc1ccc(N=Nc2ccccc2)cc1,·,·,·,45.3*,·,16.5
CCc1cc2cccc(C)c2nc1SCC(=O)c1ccc(NC(C)=O)cc1,33.6,-13.6,4.8,11.3,52.6*,-11.8
